Test [1] concerns Canis familiaris. As to the kind of experiment: Percent inhibition of the pressor responses to 1 ug/kg iv Epinephrine in pentobarbital-anesthetized dogs for a dose of 0.1 mg/kg. Particulars: Canis lupus familiaris. It counts as functional. The method, boiled down:
(§1)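 Dogs anesthetized with sodium pentobarbital 35 mg/kg iv; femoral artery cannulated for blood pressure, femoral vein for dosing. Epinephrine 1 μg/kg iv given at about 10-min intervals before and after increasing test doses. Test doses given iv at 90-min intervals. Result is per cent inhibition of the pressor response.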

Test [2] has as its system Canis familiaris. As to the kind of experiment: Percent inhibition of the pressor responses to 1 ug/kg iv Epinephrine in pentobarbital-anesthetized dogs for a dose of 10 mg/kg. It is filed as functional. To be noted: Canis lupus familiaris. The method, boiled down:
as §1

For test [3], the system named is Rattus norvegicus. As to the kind of experiment: The antihypertensive activity as percentage fall in systolic blood pressure in spontaneously hypertensive rats after a period of 2 hr for a dose of 50 mg/kg po.
The subject of test [4] is Canis familiaris. Put plainly: Change in mean arterial pressure in anesthetized dogs for a dose of 3.16 mg/kg. It counts as functional, Canis lupus familiaris, Artery. A digest of the protocol: (§2)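 Dogs anesthetized with sodium pentobarbital (35 mg/kg iv), femoral artery cannulated for pressure, ECG-triggered heart rate, femoral vein for dosing. Rising iv doses were given 90 min apart, and each dose is the full dose, not cumulative. Value is the maximal mean arterial pressure change 10–15 min after each dose, two dogs per compound, ±3 mmHg. Saline served as control.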

Test [5] has as its system Rattus norvegicus. As to the kind of experiment: The antihypertensive activity as percentage fall in systolic blood pressure in spontaneously hypertensive rats after a period of 2 hr for a dose of 25 mg/kg po; NS=Not significant. To be noted: Artery. Set-up: dose 25 mg/kg. It is filed as functional, organism-based. The method, boiled down:
(§3)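 Male Okamoto-Aoki SHR, trained, in groups of four matched for mean systolic pressure; one group per run received water vehicle. Oral dosing in water (0.1 mL per 10 g) on two consecutive mornings. After the day-2 dose, rats were restrained at 30.0 ± 1.0 °C. Systolic pressure was read by tail cuff (inflated to 300 mmHg, first pulse) at 1–4 h. % fall is versus the untreated control group, by 1-tail t test (p ≤ 0.05).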

The subject of test [6] is Rattus norvegicus. Put plainly: The antihypertensive activity as percentage fall in systolic blood pressure in spontaneously hypertensive rats after a period of 1 hr for a dose of 25 mg/kg po. It counts as functional, Artery. A digest of the protocol:
as §3

The test system of test [7] is Canis familiaris. Put plainly: Change in mean arterial pressure in anesthetized dogs for a dose of 0.316 mg/kg. It counts as functional, Canis lupus familiaris, Artery. A digest of the protocol:
as §2

The subject of test [8] is Rattus norvegicus. Put plainly: The antihypertensive activity as percentage fall in systolic blood pressure in spontaneously hypertensive rats after a period of 3 hr for a dose of 25 mg/kg po. It is filed as functional, Artery. A digest of the protocol: as §3

Calls of active or inactive are those of the source. No cut-off for these calls is given here. Some results are limits rather than exact numbers.

For the molecule `O=C1NCC2(CCN(CCc3c[nH]c4ccccc34)CC2)O1`, the inhibition in vivo (usually the drop in the measured response relative to a control, in per cent) at 0.1 mg/kg in test [1] is over 100%. In test [2], 10 mg/kg produced 97% inhibition in vivo. Besides, the “Decrease in blood pressure” value in test [3] turned out to be 10%.
Turning to `CN1CC2(CCN(CC(O)C3COc4ccccc4O3)CC2)OC1=O` (stereo not drawn), the MAP was -18 mmHg in test [4] and 0 mmHg in test [7]. Moreover, in test [5], the “Decrease in blood pressure” value was “inactive”. The “Decrease in blood pressure” value came to 27% in test [6] and 15% in test [8].

The record behind these values is ChEMBL document CHEMBL1121744, “Synthesis and antihypertensive activity of a series of 8-substituted 1-oxa-3,8-diazaspiro[4.5]decan-2-ones” (J Med Chem, 1981).
